# From ChEMBL document CHEMBL2380254, “Optimization of tocotrienols as antiproliferative and antimigratory leads” (Eur J Med Chem, 2013)
# What was measured:
# Format in all cases: functional
# [1] = test system: SF-268; experiment: Growth inhibition of human SF268 cells assessed as cell growth at 10 uM after 48 hrs by sulforhodamine B assay; settings: SF-268, 48 h, read-out: Activity
# How it was run: (§1)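 Single-dose NCI-60 screen: adherent cells in RPMI 1640 with 5% FBS were exposed to 10 µM for 48 h at 37 °C after a 24 h preincubation. They were fixed in situ with cold TCA (10% final), stained with 0.4% SRB in 1% acetic acid, solubilized in 10 mM Tris base, and read at 515 nm. Percent growth was taken relative to time-zero and control plates.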
# [2] = test system: HL-60(TB); experiment: Growth inhibition of human HL-60(TB) cells after 48 hrs by sulforhodamine B assay; settings: HL-60, 48 h
# How it was run: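 HL-60(TB) cells (suspension) grown in RPMI 1640 with 5% FBS and 2 mM L-glutamine. They were plated and preincubated for 24 h, with T0 plates fixed at that point. Drug was given at five 10-fold dilutions for 48 h at 37 °C. Settled cells were fixed with TCA (16% final), stained with 0.4% SRB in 1% acetic acid and read at 515 nm. GI50 was taken where 100×(T−T0)/(C−T0)=50.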
# [3] = test system: OVCAR-5; experiment: Growth inhibition of human OVCAR5 cells after 48 hrs by sulforhodamine B assay; settings: OVCAR-5, 48 h
# How it was run: (§2)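 NCI-60 panel cells grown in RPMI 1640 with 5% FBS and 2 mM L-glutamine, seeded at 5000–40,000 cells/well and preincubated 24 h. Five 10-fold dilutions (0.001–100 µM) from DMSO stocks were added for 48 h at 37 °C. Adherent cells were fixed with cold TCA (10% final) for 60 min at 4 °C, stained with 0.4% SRB, and read at 515 nm. GI50 was set where 100×(T−T0)/(C−T0)=50.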
# [4] = test system: CAKI-1; experiment: Growth inhibition of human CAKI-1 cells after 48 hrs by sulforhodamine B assay; settings: CAKI-1, 48 h
# How it was run: (§3)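 NCI-60 screen: cells in RPMI 1640 with 5% FBS and 2 mM glutamine, 5000–40,000 cells/well, preincubated 24 h. Five concentrations (10-fold dilutions; 100 to 0.001 µM) applied for 48 h at 37 °C. TCA fixation, SRB stain, absorbance at 515 nm. Time-zero plates included; GI50 where 100×(T−T0)/(C−T0)=50.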
# [5] = test system: HOP-62; experiment: Growth inhibition of human HOP62 cells assessed as cell growth at 10 uM after 48 hrs by sulforhodamine B assay; settings: HOP-62, 48 h, read-out: Activity
# How it was run: (§4)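 NCI-60 single-dose screen at 10 µM: cells in RPMI 1640 with 5% FBS, preincubated 24 h, then exposed 48 h at 37 °C. TCA fixation (16% final for suspension cells), SRB staining, absorbance 515 nm. Percent growth relative to time-zero and untreated control plates; negative values indicate cell kill.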
# [6] = Growth inhibition of human EKVX cells after 48 hrs by sulforhodamine B assay; how it was run: as §3
# [7] = test system: NCI-H322M; experiment: Growth inhibition of human NCI-H322M cells after 48 hrs by sulforhodamine B assay; how it was run: as §2
# [8] = test system: KM12; experiment: Growth inhibition of human KM12 cells assessed as cell growth at 10 uM after 48 hrs by sulforhodamine B assay; settings: KM12, 48 h, read-out: Activity; how it was run: as §4
# [9] = test system: RPMI-8226; experiment: Growth inhibition of human RPMI8226 cells after 48 hrs by sulforhodamine B assay; settings: RPMI-8226, 48 h
# How it was run: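 NCI-60 suspension lines in RPMI 1640 with 5% FBS and 2 mM L-glutamine, preincubated 24 h. A five-concentration 10-fold series (0.001–100 µM) was given for 48 h at 37 °C. Settled cells were fixed with 80% TCA (16% final), stained with SRB, and read at 515 nm. GI50 was taken where 100×(T−T0)/(C−T0)=50, with T0 plates fixed at drug addition.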
# [10] = test system: UACC-257; experiment: Growth inhibition of human UACC257 cells assessed as cell growth at 10 uM after 48 hrs by sulforhodamine B assay; settings: UACC-257, 48 h, read-out: Activity
# How it was run: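 Single-dose NCI-60 test at 10 µM. Cells were grown in RPMI 1640 with 5% FBS and 2 mM L-glutamine, preincubated 24 h, with T0 plates TCA-fixed. Exposure was 48 h at 37 °C, 5% CO2. Cells were fixed with cold TCA (final 10%, 4 °C, 60 min), stained with SRB and read at 515 nm. Percent growth was taken relative to T0 and untreated control; negative values denote cell kill.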
# [11] = test system: HOP-92; experiment: Growth inhibition of human HOP92 cells after 48 hrs by sulforhodamine B assay; settings: HOP-92, 48 h; how it was run: as §3
# [12] = test system: NCI-H522; experiment: Growth inhibition of human NCI-H522 cells after 48 hrs by sulforhodamine B assay; settings: NCI-H522, 48 h; how it was run: as §2
# [13] = test system: LOX IMVI; experiment: Growth inhibition of human LOXIMVI cells assessed as cell growth at 10 uM after 48 hrs by sulforhodamine B assay; settings: read-out: Activity; how it was run: as §4
# [14] = test system: NCI-H460; experiment: Growth inhibition of human NCI-H460 cells assessed as cell growth at 10 uM after 48 hrs by sulforhodamine B assay; settings: NCI-H460, 48 h, read-out: Activity; how it was run: as §1
# [15] = test system: K562; experiment: Growth inhibition of human K562 cells assessed as cell growth at 10 uM after 48 hrs by sulforhodamine B assay; settings: K562, 48 h, read-out: Activity; how it was run: as §4
# [16] = test system: SR; experiment: Growth inhibition of human SR cells after 48 hrs by sulforhodamine B assay
# How it was run: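 Suspension leukemia line in RPMI 1640 with 5% FBS and 2 mM L-glutamine, NCI-60 five-dose format ([…]), 48 h at 37 °C. Settled cells were fixed with 80% TCA (final 16%), stained with SRB and read at 515 nm. GI50 is where 100×(T−T0)/(C−T0)=50, with T0 measured at dosing.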
# [17] = test system: OVCAR-4; experiment: Growth inhibition of human OVCAR4 cells after 48 hrs by sulforhodamine B assay; settings: OVCAR-4, 48 h; how it was run: as §2
# [18] = test system: HCT-15; experiment: Growth inhibition of human HCT15 cells after 48 hrs by sulforhodamine B assay; settings: HCT-15, 48 h; how it was run: as §3
# [19] = test system: Malme-3M; experiment: Growth inhibition of human MALME-3M cells assessed as cell growth at 10 uM after 48 hrs by sulforhodamine B assay; settings: read-out: Activity; how it was run: as §1
# [20] = test system: M14; experiment: Growth inhibition of human M14 cells assessed as cell growth at 10 uM after 48 hrs by sulforhodamine B assay; settings: M14, 48 h, read-out: Activity; how it was run: as §4
# [21] = test system: RXF 393; experiment: Growth inhibition of human RXF393 cells after 48 hrs by sulforhodamine B assay; settings: RXF 393, 48 h; how it was run: as §2
# [22] = test system: 786-0; experiment: Growth inhibition of human 786-0 cells assessed as cell growth at 10 uM after 48 hrs by sulforhodamine B assay; settings: 786-0, 48 h, read-out: Activity; how it was run: as §4
# [23] = test system: SF-295; experiment: Growth inhibition of human SF295 cells after 48 hrs by sulforhodamine B assay; settings: SF-295, 48 h; how it was run: as §2
# [24] = Growth inhibition of human NCI-ADR-RES cells assessed as cell growth at 10 uM after 48 hrs by sulforhodamine B assay; settings: read-out: Activity; how it was run: as §1
Structure (SMILES),growth at 10 µM [1],GI50 [2],GI50 [3],GI50 [4],growth at 10 µM [5],GI50 [6],GI50 [7],growth at 10 µM [8],GI50 [9],growth at 10 µM [10],GI50 [11],GI50 [12],growth at 10 µM [13],growth at 10 µM [14],GI50 [16],GI50 [17],GI50 [18],growth at 10 µM [19],growth at 10 µM [20],GI50 [21],also measured
CC(C)=CCC/C(C)=C/CC/C(C)=C/CC[C@]1(C)CCc2c3c(cc(C)c2O1)OCN(CCCO)C3,-78.5%,2.19 µM,1.77 µM,2.33 µM,-76.3%,5.11 µM,1.87 µM,-77.4%,2.16 µM,64.2%,1.46 µM,1.79 µM,-89.8%,-75.1%,1.04 µM,1.64 µM,1.97 µM,110%,15.1%,1.2 µM,growth at 10 µM [15]: -33.4%; growth at 10 µM [22]: 16.6%; GI50 [23]: 1.76 µM; growth at 10 µM [24]: -26.4%
CC(C)=CCC/C(C)=C/CC/C(C)=C/CC[C@]1(C)CCc2c3c(cc(C)c2O1)OCN(C1CCN(Cc2ccccc2)CC1)C3,12.9%,0.349 µM,2.17 µM,1.6 µM,111%,1.69 µM,1.85 µM,-44%,0.324 µM,93%,0.269 µM,1.81 µM,-47.4%,-78.7%,0.217 µM,1.54 µM,4.03 µM,122%,50.1%,1.22 µM,growth at 10 µM [15]: -29.3%; growth at 10 µM [22]: 24.1%; GI50 [23]: 1.88 µM; growth at 10 µM [24]: 62.9%
CC(C)=CCC/C(C)=C/CC/C(C)=C/CC[C@]1(C)CCc2c3c(c(C)c(C)c2O1)OCN(CCCCCO)C3,75.9%,6.26 µM,5.93 µM,5.33 µM,114%,6.08 µM,6.35 µM,29.3%,9.91 µM,110%,5.42 µM,7.08 µM,40.2%,-49.6%,4 µM,5.68 µM,6.24 µM,106%,107%,1.94 µM,growth at 10 µM [15]: -55.4%; growth at 10 µM [22]: 90.2%; GI50 [23]: 6.12 µM; growth at 10 µM [24]: 82.5%
CC(C)=CCC/C(C)=C/CC/C(C)=C/CC[C@]1(C)CCc2c3c(c(C)c(C)c2O1)OCN(CCCCO)C3,75.2%,3.86 µM,> 10 µM,> 10 µM,75%,> 10 µM,> 10 µM,27.3%,5.15 µM,112%,2.9 µM,> 10 µM,-90.5%,4.31%,2.47 µM,3.11 µM,4.8 µM,93.3%,65.4%,5.63 µM,growth at 10 µM [22]: 72.8%; GI50 [23]: 2.08 µM; growth at 10 µM [24]: 57.5%
CC(C)=CCC/C(C)=C/CC/C(C)=C/CC[C@]1(C)CCc2c3c(cc(C)c2O1)OCN(CCCCO)C3,-70.5%,18.8 µM,17.3 µM,15.2 µM,-84.5%,19.6 µM,17.2 µM,-89.5%,20.4 µM,98.1%,10.1 µM,21.9 µM,100%,-20.4%,7.26 µM,16.4 µM,17.7 µM,51.2%,-45.8%,4.68 µM,growth at 10 µM [22]: -49.2%; GI50 [23]: 18.2 µM; growth at 10 µM [24]: -68.8%
CC(C)=CCC/C(C)=C/CC/C(C)=C/CC[C@]1(C)CCc2c3c(cc(C)c2O1)OCN(CCc1ccc(O)cc1)C3,18.2%,3.34 µM,6.11 µM,5.31 µM,-31.3%,6.13 µM,6.2 µM,-19.4%,4.03 µM,105%,4 µM,5.32 µM,-93%,-44.4%,1.37 µM,5.36 µM,5.87 µM,95.8%,9.79%,3.34 µM,growth at 10 µM [15]: 3.51%; growth at 10 µM [22]: 69%; GI50 [23]: 6.22 µM; growth at 10 µM [24]: 37.5%
CC(C)=CCC/C(C)=C/CC/C(C)=C/CC[C@]1(C)CCc2c3c(cc(C)c2O1)OCN(CCCCCCO)C3,-80.2%,1.37 µM,2.55 µM,3.79 µM,-94.5%,5.31 µM,3.75 µM,-79.1%,1.11 µM,90.5%,1.05 µM,4.37 µM,-90.8%,-15.7%,0.67 µM,0.518 µM,1.1 µM,-50.2%,-90.8%,0.546 µM,growth at 10 µM [22]: -98%; GI50 [23]: 0.602 µM; growth at 10 µM [24]: -64.1%
CC(C)=CCC/C(C)=C/CC/C(C)=C/CC[C@]1(C)CCc2c3c(c(C)c(C)c2O1)OCN(CCCCCCO)C3,26%,3.58 µM,2.76 µM,2.82 µM,-23.3%,2.66 µM,2.71 µM,7.87%,3.36 µM,104%,1.89 µM,3.45 µM,-88.4%,2.49%,2.7 µM,2.49 µM,2.69 µM,85.7%,26%,2.3 µM,growth at 10 µM [22]: 33.7%; GI50 [23]: 2.97 µM; growth at 10 µM [24]: 30.1%
